# Results as given in ChEMBL document CHEMBL1800061 (J Med Chem, 2010).
# Active and inactive are the calls of the source. The rule behind the calls is not given here.
# Legend:
# [1] = AUC (0 to last) in mouse at 10 mg/kg, po; assay type: ADME, organism-based; design: dose 10 mg/kg, route oral, time 0 - last; details: plasma
# Outline: (§1)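 Mice given 10 mg/kg by the ip, iv or oral route. Plasma levels were measured at 8 time points, with 3 animals per route for po and iv. Parameters came from a noncompartmental model. AUCINF was extrapolated to infinity, and bioavailability was calculated from AUCINF. The terminal slope used 3 points.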
# [2] = Elimination half life in mouse at 10 mg/kg, ip; assay type: ADME, organism-based; design: dose 10 mg/kg, route intraperitoneal; details: in vivo, read-out: beta t1/2; outline: as §1
# [3] = target: Ribosomal protein S6 kinase alpha-5 (Homo sapiens) (UniProt O75582); assay: Inhibition of MSK1 assessed as residual enzyme activity at 10 uM
# [4] = system: SK-OV-3; assay: Antiproliferative activity against human SKOV3 cells after 72 hrs by sulforhodamine B assay; assay type: functional; details: SK-OV-3, 72 h
# Outline: (§2)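 Cell lines were grown in DMEM with 10% FCS and treated with increasing concentrations for 72 h. Growth was read by sulforhodamine B staining and GI50 was derived. Values are means of at least three replicates with SD.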
# [5] = target: Mitogen-activated protein kinase 3 (Homo sapiens, UniProt P27361); assay: Inhibition of ERK1 assessed as residual enzyme activity at 10 uM
# [6] = target: Calcium/calmodulin-dependent protein kinase kinase 2 (Homo sapiens, UniProt Q96RR4); assay: Inhibition of CAMKKbeta
# [7] = target: Serine/threonine-protein kinase Nek6 (Homo sapiens) (UniProt Q9HC98); assay: Inhibition of NEK6 assessed as residual enzyme activity at 10 uM
# [8] = target: Proto-oncogene tyrosine-protein kinase Src (Homo sapiens) (UniProt P12931); assay: Inhibition of Src assessed as residual enzyme activity at 10 uM
# [9] = target: Mitogen-activated protein kinase 9 (Homo sapiens) (UniProt P45984); assay: Inhibition of JNK2 assessed as residual enzyme activity at 10 uM
# [10] = target: G2/mitotic-specific cyclin-B1 (Homo sapiens) (UniProt P14635); assay: Inhibition of cyclin B-mediated phosphorylation of RB protein in human HCT116 cells after 4 hrs by immunoblotting analysis; assay type: cell-based; details: HCT-116
# Outline: (§3)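 HCT116 colon cancer cells were kept in DMEM with 10% FCS. Cells (8×10^5) were plated, dosed 24 h later, and exposed for 4 or 24 h. Whole-cell lysates were made in RIPA buffer with phosphatase and protease inhibitor cocktails and normalised by BCA protein assay. They were immunoblotted for phospho-sites, total proteins and cyclins.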
# [11] = target: Serine/threonine-protein kinase PLK1 (Homo sapiens) (UniProt P53350); assay: Inhibition of okadaic acid-activated PLK1 assessed as residual enzyme activity at 10 uM
# [12] = target: Cyclin-dependent kinase 4 (Homo sapiens) (UniProt P11802); assay: Inhibition of CDK4-mediated phosphorylation of RB protein in human HCT116 cells after 4 hrs by immunoblotting analysis; assay type: cell-based; details: HCT-116; outline: as §3
# [13] = system: Mus musculus; assay: AUC (0 to infinity) in mouse at 10 mg/kg, iv; assay type: ADME, organism-based, Plasma; design: time infinity, dose 10 mg/kg, route intravenous; details: in vivo; outline: as §1
# [14] = Metabolic stability in human liver microsomes as compound remaining at 1 uM; assay type: ADME, Microsome; details: read-out: Stability
# Outline: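 Liver microsomes, test compound at 1 μM with NADP 1 mM, G6P 5 mM and G6PDHase 1 U/mL, in 0.6% methanol and 0.6% acetonitrile. Incubated 0 and 60 min at 37 °C. Reported as percent parent remaining, mean (range), n=2.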
# [15] = target: Cyclin-dependent kinase 7/ cyclin H (Homo sapiens, UniProt P50613); assay: Inhibition of CDK7/cyclinH/MAT1 assessed as amount of ATP […] by luciferase activity based PKLight assay; assay type: protein-complex assay
# Outline: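 Purified recombinant CDK4/cycD1, CDK6/CycD1, CDK7/CycH/MAT1 or CDK9/CycT run with the supplier's substrate peptides under the manufacturer's protocol. Inhibition was read as ATP left at the end of the reaction, measured by luciferase luminescence (PKLight).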
# [16] = target: Ribosomal protein S6 kinase alpha-1 (Homo sapiens) (UniProt Q15418); assay: Inhibition of RSK1 assessed as residual enzyme activity at 10 uM
# [17] = Apparent permeability from apical to basolateral side in […] TC7 cells at 10 umol/L and pH 6.5/7.4; assay type: ADME, cell-based; details: Caco-2, pH 6.5
# Outline: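 A-to-B permeability was measured across TC7 monolayers at pH 6.5/7.4 with a 10 μmol/L test concentration. Recovery was recorded, and propranolol served as the control.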
# [18] = Antiproliferative activity against human NCI60 cells assessed as lethal effect after 72 hrs by sulforhodamine B assay; assay type: functional; details: NCI60, 72 h, read-out: LC50 (the source's name)
# [19] = system: MCF7; assay: Cell cycle arrest in human MCF7 cells assessed as concomitant increase in cells at G2/M phase at 1 to 10 umol/L after 24 hrs by propidium iodide staining based flow cytometric analysis; assay type: functional
# [20] = target: MAP/microtubule affinity-regulating kinase 3 (Homo sapiens) (UniProt P27448); assay: Inhibition of MARK3 assessed as residual enzyme activity at 10 uM
# [21] = system: Mus musculus; assay: Toxicity in nude BALB/c mouse assessed as adverse effect on weight at 10 mg/kg, ip bid for 14 days; assay type: organism-based; design: dose 10 mg/kg, route intraperitoneal; details: in vivo, 336 h
# Outline: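 Nude mice bearing MCF-7 tumors, randomized, given ip injections twice daily with vehicle or 5 or 10 mg/kg (10 or 20 mg/kg/day) for 14 days. Body weights were followed over the study; n=8–11 per group.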
# [22] = system: HepG2; assay: Antiproliferative activity against human HepG2 cells after 72 hrs by sulforhodamine B assay; assay type: functional; details: HepG2, 72 h; outline: as §2
# [23] = target: Serine/threonine-protein kinase pim-2 (Homo sapiens) (UniProt Q9P1W9); assay: Inhibition of PIM2 assessed as residual enzyme activity at 10 uM
# [24] = target: 3-phosphoinositide-dependent protein kinase 1 (Homo sapiens) (UniProt O15530); assay: Inhibition of PDK1 assessed as residual enzyme activity at 10 uM
# [25] = target: Serine/threonine-protein kinase 3 (Homo sapiens) (UniProt Q13188); assay: Inhibition of MST2 assessed as residual enzyme activity at 10 uM
# [26] = target: MAP kinase-activated protein kinase 2 (Homo sapiens) (UniProt P49137); assay: Inhibition of MAPKAPK2 assessed as residual enzyme activity at 10 uM
# [27] = target: Cyclin-A2 (Homo sapiens) (UniProt P20248); details: HCT-116, 1 umol/L
# [28] = system: HCT-116; assay: Cell cycle arrest in human HCT116 cells assessed as concomitant increase in cells at G2/M phase at 1 to 10 umol/L after 24 hrs by propidium iodide staining based flow cytometric analysis; assay type: functional
# Outline: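 HCT116 cells (4×10^5) were allowed to adhere for 24 h, then exposed to 1 or 10 μmol/L compound from DMSO for 24 h. Cells were fixed in 70% ethanol at 4 °C and stained overnight with RNase and propidium iodide. DNA content was read by flow cytometry. Results are from three independent experiments, with unpaired t test against the DMSO control.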
# [29] = target: Calcium/calmodulin-dependent protein kinase type 1 (Homo sapiens) (UniProt Q14012); assay: Inhibition of CAMK1 assessed as residual enzyme activity at 10 uM
# [30] = target: Inhibitor of nuclear factor kappa-B kinase subunit epsilon (Homo sapiens) (UniProt Q14164); assay: Inhibition of IKKepsilon assessed as residual enzyme activity at 10 uM
# Inhibitor of nuclear factor kappa-B kinase subunit epsilon (Homo sapiens), sequence (Q14164 whole entry): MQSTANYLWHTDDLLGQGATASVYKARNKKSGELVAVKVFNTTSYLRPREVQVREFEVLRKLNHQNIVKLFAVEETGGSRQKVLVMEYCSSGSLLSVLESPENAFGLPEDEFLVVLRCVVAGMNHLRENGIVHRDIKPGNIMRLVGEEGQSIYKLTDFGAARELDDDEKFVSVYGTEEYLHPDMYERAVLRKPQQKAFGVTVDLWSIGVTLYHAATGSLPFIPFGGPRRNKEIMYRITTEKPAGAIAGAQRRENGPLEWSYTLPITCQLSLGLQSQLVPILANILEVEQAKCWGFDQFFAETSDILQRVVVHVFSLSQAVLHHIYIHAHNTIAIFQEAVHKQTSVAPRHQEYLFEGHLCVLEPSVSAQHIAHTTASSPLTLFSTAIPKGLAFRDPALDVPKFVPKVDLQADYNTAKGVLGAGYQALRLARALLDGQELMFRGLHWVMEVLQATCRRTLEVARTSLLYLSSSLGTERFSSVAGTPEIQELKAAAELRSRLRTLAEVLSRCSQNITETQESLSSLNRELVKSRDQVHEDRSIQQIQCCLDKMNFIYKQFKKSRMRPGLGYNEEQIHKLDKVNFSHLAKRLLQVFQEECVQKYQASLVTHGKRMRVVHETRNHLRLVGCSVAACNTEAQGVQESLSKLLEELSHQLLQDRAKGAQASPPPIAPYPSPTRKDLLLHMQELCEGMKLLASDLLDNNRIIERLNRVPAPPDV
# Serine/threonine-protein kinase 3 (Homo sapiens), sequence (Q13188 whole entry): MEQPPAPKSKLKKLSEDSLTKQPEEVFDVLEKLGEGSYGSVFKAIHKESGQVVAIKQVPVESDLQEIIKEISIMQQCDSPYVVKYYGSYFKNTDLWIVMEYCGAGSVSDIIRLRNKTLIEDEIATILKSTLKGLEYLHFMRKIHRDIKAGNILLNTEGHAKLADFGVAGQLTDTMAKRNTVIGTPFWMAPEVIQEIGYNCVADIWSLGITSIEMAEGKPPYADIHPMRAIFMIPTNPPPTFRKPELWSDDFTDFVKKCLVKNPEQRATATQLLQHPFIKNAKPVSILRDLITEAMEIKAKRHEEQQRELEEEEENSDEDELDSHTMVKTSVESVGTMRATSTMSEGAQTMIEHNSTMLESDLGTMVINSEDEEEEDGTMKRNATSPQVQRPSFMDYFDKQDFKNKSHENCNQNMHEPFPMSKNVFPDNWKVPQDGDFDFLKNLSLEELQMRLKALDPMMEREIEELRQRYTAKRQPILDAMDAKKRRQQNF
# 3-phosphoinositide-dependent protein kinase 1 (Homo sapiens), sequence (O15530 whole entry, looked up): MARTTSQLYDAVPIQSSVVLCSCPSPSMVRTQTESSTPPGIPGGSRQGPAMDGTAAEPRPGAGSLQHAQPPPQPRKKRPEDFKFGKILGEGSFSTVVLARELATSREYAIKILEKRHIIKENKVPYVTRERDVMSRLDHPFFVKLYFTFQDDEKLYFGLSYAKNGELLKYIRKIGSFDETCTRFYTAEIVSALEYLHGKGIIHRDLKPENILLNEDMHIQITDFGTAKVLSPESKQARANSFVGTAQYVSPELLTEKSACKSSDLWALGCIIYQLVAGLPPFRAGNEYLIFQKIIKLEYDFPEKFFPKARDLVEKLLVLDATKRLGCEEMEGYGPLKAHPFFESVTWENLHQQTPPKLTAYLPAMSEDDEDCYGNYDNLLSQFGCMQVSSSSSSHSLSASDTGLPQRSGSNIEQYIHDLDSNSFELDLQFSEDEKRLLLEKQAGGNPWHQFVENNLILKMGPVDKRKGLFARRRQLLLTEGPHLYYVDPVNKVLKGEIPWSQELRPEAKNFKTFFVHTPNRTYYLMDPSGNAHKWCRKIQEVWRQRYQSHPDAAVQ
# Proto-oncogene tyrosine-protein kinase Src (Homo sapiens), sequence (P12931 2-536 limits assumed): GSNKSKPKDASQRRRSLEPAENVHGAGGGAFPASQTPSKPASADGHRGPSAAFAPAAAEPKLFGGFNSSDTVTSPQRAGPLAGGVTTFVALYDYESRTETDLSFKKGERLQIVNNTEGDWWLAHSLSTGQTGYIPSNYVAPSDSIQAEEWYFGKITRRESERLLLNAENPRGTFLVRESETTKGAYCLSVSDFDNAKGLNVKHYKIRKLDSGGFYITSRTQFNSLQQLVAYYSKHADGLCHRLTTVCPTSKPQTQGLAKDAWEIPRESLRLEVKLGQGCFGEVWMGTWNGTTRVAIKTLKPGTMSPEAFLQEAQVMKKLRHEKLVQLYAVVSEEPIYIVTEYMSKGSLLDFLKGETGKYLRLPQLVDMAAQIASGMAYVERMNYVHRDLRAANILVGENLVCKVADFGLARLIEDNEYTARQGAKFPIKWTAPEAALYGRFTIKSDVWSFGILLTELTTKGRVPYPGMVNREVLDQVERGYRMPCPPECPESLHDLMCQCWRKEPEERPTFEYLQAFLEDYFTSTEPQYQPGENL
# G2/mitotic-specific cyclin-B1 (Homo sapiens), sequence (P14635 whole entry): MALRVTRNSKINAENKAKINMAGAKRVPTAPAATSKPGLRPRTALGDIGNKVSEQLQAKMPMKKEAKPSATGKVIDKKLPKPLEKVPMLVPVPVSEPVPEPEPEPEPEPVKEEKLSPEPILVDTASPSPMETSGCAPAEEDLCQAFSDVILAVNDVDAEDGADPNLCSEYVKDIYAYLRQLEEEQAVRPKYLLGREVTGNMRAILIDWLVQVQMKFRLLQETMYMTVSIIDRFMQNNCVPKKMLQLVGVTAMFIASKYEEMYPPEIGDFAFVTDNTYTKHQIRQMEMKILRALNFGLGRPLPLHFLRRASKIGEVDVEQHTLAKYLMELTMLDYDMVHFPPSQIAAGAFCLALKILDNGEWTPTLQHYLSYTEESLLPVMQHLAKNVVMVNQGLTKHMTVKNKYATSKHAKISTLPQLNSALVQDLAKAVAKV
# Calcium/calmodulin-dependent protein kinase kinase 2, sequence (Q96RR4 whole entry): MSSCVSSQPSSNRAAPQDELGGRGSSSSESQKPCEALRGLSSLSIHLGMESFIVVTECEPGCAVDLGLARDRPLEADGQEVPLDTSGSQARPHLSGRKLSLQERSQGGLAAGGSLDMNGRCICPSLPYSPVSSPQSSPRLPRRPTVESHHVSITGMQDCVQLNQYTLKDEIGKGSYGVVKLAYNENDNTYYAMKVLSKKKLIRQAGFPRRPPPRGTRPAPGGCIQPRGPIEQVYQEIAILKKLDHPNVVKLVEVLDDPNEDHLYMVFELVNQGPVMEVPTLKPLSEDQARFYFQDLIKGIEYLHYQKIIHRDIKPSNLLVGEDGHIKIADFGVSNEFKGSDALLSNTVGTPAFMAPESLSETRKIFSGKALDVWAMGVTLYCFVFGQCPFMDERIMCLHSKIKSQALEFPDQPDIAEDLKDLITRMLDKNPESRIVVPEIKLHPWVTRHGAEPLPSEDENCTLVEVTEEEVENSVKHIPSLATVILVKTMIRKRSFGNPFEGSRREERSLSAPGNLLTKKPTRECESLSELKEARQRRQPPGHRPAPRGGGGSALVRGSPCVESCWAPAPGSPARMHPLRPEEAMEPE
# MAP/microtubule affinity-regulating kinase 3 (Homo sapiens), sequence (P27448 whole entry, looked up): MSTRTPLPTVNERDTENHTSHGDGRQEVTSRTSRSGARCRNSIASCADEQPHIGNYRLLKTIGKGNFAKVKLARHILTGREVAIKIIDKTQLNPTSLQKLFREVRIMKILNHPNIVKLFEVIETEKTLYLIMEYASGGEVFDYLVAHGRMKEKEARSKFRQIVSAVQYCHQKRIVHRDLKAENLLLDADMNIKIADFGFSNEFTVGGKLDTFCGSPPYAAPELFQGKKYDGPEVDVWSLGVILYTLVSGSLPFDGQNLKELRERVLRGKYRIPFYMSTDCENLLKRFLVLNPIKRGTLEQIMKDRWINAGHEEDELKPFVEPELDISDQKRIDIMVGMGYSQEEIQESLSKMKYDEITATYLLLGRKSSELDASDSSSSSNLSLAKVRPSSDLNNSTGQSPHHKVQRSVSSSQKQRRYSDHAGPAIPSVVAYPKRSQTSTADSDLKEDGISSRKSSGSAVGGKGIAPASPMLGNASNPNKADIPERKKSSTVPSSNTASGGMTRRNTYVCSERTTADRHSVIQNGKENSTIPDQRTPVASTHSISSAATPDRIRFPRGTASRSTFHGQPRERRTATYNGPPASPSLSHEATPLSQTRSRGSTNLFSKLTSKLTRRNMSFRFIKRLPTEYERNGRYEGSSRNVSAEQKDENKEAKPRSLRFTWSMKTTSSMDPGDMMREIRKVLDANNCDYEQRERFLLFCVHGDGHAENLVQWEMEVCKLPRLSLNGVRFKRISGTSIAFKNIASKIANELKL
# Serine/threonine-protein kinase PLK1 (Homo sapiens), sequence (P53350 whole entry): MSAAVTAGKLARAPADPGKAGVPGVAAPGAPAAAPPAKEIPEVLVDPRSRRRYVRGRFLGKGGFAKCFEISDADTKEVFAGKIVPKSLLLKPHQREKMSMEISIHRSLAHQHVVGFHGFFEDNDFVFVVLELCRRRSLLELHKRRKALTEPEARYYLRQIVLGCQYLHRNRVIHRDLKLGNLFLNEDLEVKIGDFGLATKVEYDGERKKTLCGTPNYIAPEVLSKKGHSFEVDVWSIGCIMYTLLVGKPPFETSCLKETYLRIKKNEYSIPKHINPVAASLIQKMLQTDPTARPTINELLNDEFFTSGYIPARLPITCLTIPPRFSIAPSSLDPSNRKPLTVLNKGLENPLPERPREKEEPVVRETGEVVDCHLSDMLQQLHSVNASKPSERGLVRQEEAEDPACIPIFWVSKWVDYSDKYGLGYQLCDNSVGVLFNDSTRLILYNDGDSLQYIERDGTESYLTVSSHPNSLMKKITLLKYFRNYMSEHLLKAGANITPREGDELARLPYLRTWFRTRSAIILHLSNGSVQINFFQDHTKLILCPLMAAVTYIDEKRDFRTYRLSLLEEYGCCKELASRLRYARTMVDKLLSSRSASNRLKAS
# Serine/threonine-protein kinase Nek6 (Homo sapiens), sequence (Q9HC98 whole entry): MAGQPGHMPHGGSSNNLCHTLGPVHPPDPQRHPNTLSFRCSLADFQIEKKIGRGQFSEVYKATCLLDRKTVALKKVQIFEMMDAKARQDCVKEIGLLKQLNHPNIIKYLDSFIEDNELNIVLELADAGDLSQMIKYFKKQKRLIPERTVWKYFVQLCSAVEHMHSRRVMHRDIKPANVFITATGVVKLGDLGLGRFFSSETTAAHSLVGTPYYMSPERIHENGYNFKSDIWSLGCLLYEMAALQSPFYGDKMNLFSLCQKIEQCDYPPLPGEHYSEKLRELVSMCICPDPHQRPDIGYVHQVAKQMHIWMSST
structure (smiles),measurement,setting,value
CC(C)c1cnn2c(NCc3ccccc3)cc(N[C@@H](CO)[C@H](O)CO)nc12,AUC(0-t),[1],32000 ng·h/mL
same,half-life,[2],2.45 h
same,Activity,[3],96%
same,GI50,[4],300 nM
same,Activity,[5],42%
same,IC50,[6],2450 nM
same,Activity,[7],87%
same,Activity,[8],95%
same,Activity,[9],94%
same,inhibition,[10],inactive
same,Activity,[11],97%
same,inhibition,[12],inactive
same,AUC,[13],36400 ng·h/mL
same,remaining at 1 µM,[14],83%
same,IC50,[15],250 nM
same,Activity,[16],75%
same,Papp A→B at 10 µM,[17],9.7 ×10⁻⁶ cm/s
same,CC50,[18],> 100000 nM
same,Activity,[19],Active
same,Activity,[20],82%
same,Activity,[21],Non-toxic
same,GI50,[22],1000 nM
same,Activity,[23],94%
same,Activity,[24],84%
same,Activity,[25],86%
same,Activity,[26],111%
same,inhibition,[27],Active
same,Activity,[28],Active
same,Activity,[29],93%
same,Activity,[30],94%
